This is an account of results in ChEMBL document CHEMBL1151829, “Molluscicidal Phloroglucinols from the Fern Elaphoglossum piloselloides” (2009).

Some results are limits rather than exact numbers.

Assay type in all cases: functional
For one assay, the system named is Biomphalaria pfeifferi. In words: Molluscicidal activity against Biomphalaria pfeifferi. The conditions noted are these: read-out: LD50 (the source's name).
The subject of the next assay is Biomphalaria alexandrina. Description: Molluscicidal activity against Biomphalaria alexandrina. As to conditions: read-out: LD50 (the source's name).
The next assay concerns Oncomelania hupensis. Description: Molluscicidal activity against Oncomelania hupensis. As to conditions: read-out: LD50 (the source's name).
Assay [1] deals with Biomphalaria peregrina. In words: Molluscicidal activity against Biomphalaria peregrina assessed as mortality at 40 ppm after 24 hrs. The method in brief:
(§1)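 WHO protocol on adult snails, seven per beaker, each concentration in triplicate. Test solutions in water with MeOH ≤5% v/v; same-volume solvent controls. After 24 h exposure, snails were rinsed in dechlorinated tap water and kept 24 h to recover in dechlorinated tap water with lettuce leaves. Percent mortality was then recorded at the stated ppm.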

The test system of assay [2] is Biomphalaria peregrina. In words: Molluscicidal activity against Biomphalaria peregrina assessed as mortality at 20 ppm after 24 hrs. In outline: as §1
Assay [3] has as its system Biomphalaria peregrina. Description: Molluscicidal activity against Biomphalaria peregrina assessed as mortality at 5 ppm after 24 hrs. The method in brief: as §1
Assay [4] deals with Biomphalaria peregrina. In words: Molluscicidal activity against Biomphalaria peregrina assessed as mortality at 1 ppm after 24 hrs. In outline: as §1
Assay [5] relates to Biomphalaria peregrina. Description: Molluscicidal activity against Biomphalaria peregrina after 24 hrs. The conditions noted are these: for LC50: Biomphalaria peregrina, 24 h, read-out: LD50 (the source's name). The method in brief:
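Adult snails (seven per concentration, triplicate) exposed 24 h to test solutions in water with MeOH ≤5% v/v, per the WHO protocol. Snails were then washed and held 24 h in dechlorinated tap water with lettuce leaves before mortality was scored. Solvent-only negative control; 10 ppm CuSO₄ positive control.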

The test system of assay [6] is Biomphalaria peregrina. In words: Molluscicidal activity against Biomphalaria peregrina assessed as mortality at 10 ppm after 24 hrs. The method in brief: as §1
Assay [7] has as its system Biomphalaria peregrina. Description: Molluscicidal activity against Biomphalaria peregrina assessed as mortality at 0.5 ppm after 24 hrs. The method in brief:
as §1

In the case of `O=C(Nc1ccc([N+](=O)[O-])cc1Cl)c1cc(Cl)ccc1O` [NICLOSAMIDE], the LC50 in the assay with Biomphalaria pfeifferi, with Biomphalaria alexandrina and in the assay on Oncomelania hupensis was at most 0.5 µg/mL each time.

For `CC/C=C(\OC(C)=O)C1=C(OC(C)=O)C(C)(CC=C(C)C)C(OC(C)=O)=C(Cc2c(OC)cc(OC(C)=O)c(C(=O)CCCCC)c2OC(C)=O)C1=O` (stereo unspecified), the Activity in the assay with Biomphalaria peregrina [1] was 81%; with Biomphalaria peregrina [2], 24%; with Biomphalaria peregrina [3] it was 0%; in the assay with Biomphalaria peregrina [4], 0%; in the assay with Biomphalaria peregrina [6] it was 0%. In the assay with Biomphalaria peregrina [5], this compound registered an LD90 of 58.4 µM. For the same compound, the LC50 in the assay with Biomphalaria peregrina [5] was 40.6 µM.

`CC/C=C(\OC(C)=O)C1=C(OC(C)=O)C(C)(CC=C(C)C)C(OC(C)=O)=C(Cc2c(OC)cc(OC(C)=O)c(C(=O)CCC)c2OC(C)=O)C1=O` (stereo unspecified): the Activity with Biomphalaria peregrina [3] was determined as 5%; in the assay with Biomphalaria peregrina [4], 0%; in the assay with Biomphalaria peregrina [6], 43%. Moreover, in the assay on Biomphalaria peregrina [5], the LD90 was found to be 20.7 µM. In the assay with Biomphalaria peregrina [5], the LC50 turned out to be 14.9 µM.

With `CCCCCC(=O)c1c(O)cc(OC)c(CC2=C(O)C(C)(CC=C(C)C)C(O)=C(C(=O)CCC)C2=O)c1O` (stereo unspecified), the Activity in the assay with Biomphalaria peregrina [7] was 10%. In the assay on Biomphalaria peregrina [3], the Activity is 100%. In addition, the Activity with Biomphalaria peregrina [4] worked out at 57%. Besides, in the assay on Biomphalaria peregrina [5], the LD90 was determined as 2.6 µM, the LD100 entry is “<=5 ppm” and the LC50 came to 1.8 µM.

For the compound `CCCC(=O)C1=C(O)C(C)(CC=C(C)C)C(O)=C(Cc2c(OC)cc(O)c(C(=O)CCC)c2O)C1=O` (stereo unspecified), the Activity in the assay with Biomphalaria peregrina [7] was determined as 0%; in the assay with Biomphalaria peregrina [3], 95%; in the assay with Biomphalaria peregrina [4] it was 10%. In addition, the LD90 in the assay on Biomphalaria peregrina [5] came to 9 µM. The LC50 with Biomphalaria peregrina [5] was determined as 5.8 µM.
